# Reference: ChEMBL document CHEMBL1149833, “Lignans from Kadsura angustifolia” (J Nat Prod, 2008)
# Tests used:
# [1] = test system: Human immunodeficiency virus 1; experiment: Antiviral activity against HIV1 in human C8166 cells assessed as prevention of virus-induced cytopathic effect; assay type: functional, organism-based; conditions: Human immunodeficiency virus 1, C8166
# In short: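 HIV-1 infection of C8166 cells, with protection measured as inhibition of virus-induced cytopathic effects and reported as EC50. Cytotoxicity in the same cells was determined in parallel. AZT served as positive control.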
# [2] = Cytotoxicity against human C8166 cells by MTT assay; assay type: cell-based
# In short: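 MTT viability assay on C8166 cells, reported as CC50. It was run in parallel with the HIV-1 cytopathic-effect assay, with AZT as positive control.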
# [3] = Selectivity index, Ratio of CC50 for human C8166 cells to EC50 for HIV1
SMILES,EC50 [1],CC50 [2],Ratio [3]
COc1c2c(cc3c1-c1c(cc4c(c1OC)OCO4)[C@@H](OC(C)=O)[C@H](C)[C@H](C)[C@@H]3O)OCO2 [KADANGUSTIN B],150 µM,> 200 µM,
COc1cc2c(c(O)c1OC)-c1c(cc(OC)c(OC)c1OC)[C@@H](OC(C)=O)[C@H](C)[C@H](C)[C@@H]2OC(=O)/C=C/c1ccccc1 [KADANGUSTIN D],25.4 µM,97.5 µM,
C/C=C(/C)C(=O)O[C@@H]1c2cc(OC)c(OC)c(OC)c2-c2c(cc3c(c2OC)OCO3)[C@@H](OC(C)=O)[C@H](C)[C@]1(C)O [KADSURARIN],168 µM,> 200 µM,
COc1c2c(cc3c1-c1c(cc4c(c1OC)OCO4)[C@@H]1O[C@H]3[C@H](C)[C@@H]1C)OCO2 [EPOXIDESCHISANDRIN C],9.35 µM,220 µM,
COc1c2c(cc3c1-c1c(cc4c(c1OC)OCO4)[C@@H](O)[C@@H](C)[C@@H](C)C3)OCO2 [GOMISIN R],54.6 µM,221 µM,
COc1c2c(cc3c1-c1c(cc4c(c1OC)OCO4)[C@@H](O)[C@H](C)[C@H](C)C3=O)OCO2 [SCHISANTHERIN Q],45.9 µM,212 µM,4.61
COc1cc2c(c(OC)c1OC)-c1c(cc(OC)c(OC)c1OC)[C@@H]1O[C@H]2[C@H](C)[C@@H]1C [KADSULIGNAN N],43.6 µM,382 µM,
COc1ccc(C(c2ccc(OC)c(OC)c2)C(C)C(C)CO)cc1OC (centres undefined) [KADANGUSTIN J],44.7 µM,247 µM,
COc1ccc(CC(C)C(C)C(O)c2cc(O)c(OC)c(OC)c2)cc1OC (centres undefined) [KADANGUSTIN H],27 µM,30.7 µM,
COc1cc(C(O)C(C)C(C)Cc2cc(OC)c3c(c2)OCO3)cc(O)c1OC (centres undefined) [KADANGUSTIN I],21.5 µM,35.1 µM,
C/C=C(/C)C(=O)O[C@@H]1c2cc(OC)c(OC)c(O)c2-c2c(cc(OC)c(OC)c2OC)[C@@H](OC(C)=O)[C@H](C)[C@@H]1C [KADANGUSTIN F],72.6 µM,160 µM,
COc1cc2c(c(O)c1OC)-c1c(cc(OC)c(OC)c1OC)[C@@H](OC(C)=O)[C@H](C)[C@H](C)[C@@H]2O [KADANGUSTIN A],> 200 µM,> 200 µM,
COc1c2c(cc3c1-c1c(cc4c(c1OC)OCO4)[C@@H](O)[C@@H](C)[C@@H](C)[C@@H]3O)OCO2 [SCHISANTHERIN P],156 µM,> 200 µM,
C/C=C(/C)C(=O)O[C@@H]1c2cc3c(c(OC)c2-c2c(cc4c(c2OC)OCO4)[C@@H](O)[C@H](C)[C@@H]1C)OCO3 [SCHISANTHERIN L],138 µM,> 200 µM,
C/C=C(\C)C(=O)O[C@@H]1c2cc(OC)c(OC)c(O)c2-c2c(cc(OC)c(OC)c2OC)[C@@H](OC(C)=O)[C@H](C)[C@@H]1C [KADANGUSTIN G],25.7 µM,72.2 µM,
COc1cc2c(c(O)c1OC)-c1c(cc(O)c(OC)c1OC)[C@@H](O)[C@H](C)[C@H](C)C2 [DEANGELOYLSCHISANTHERIN F],199 µM,281 µM,
COc1cc(C[C@@H](C)[C@@H](C)Cc2ccc(O)c(OC)c2)ccc1O [MESODIHYDROGUAIARETIC ACID],15.6 µM,49.1 µM,
COc1cc2c(c(OC)c1OC)-c1c(cc3c(c1OC)OCO3)[C@H]1O[C@@H]2[C@@H](C)[C@H]1C [KADSULIGNAN L],26.2 µM,361 µM,
COc1cc2c(c(O)c1OC)-c1c(cc(OC)c(OC)c1OC)[C@@H](OC(C)=O)[C@H](C)[C@H](C)[C@@H]2OC(=O)c1ccccc1 [KADANGUSTIN E],60.8 µM,138 µM,
C=CCc1cc(OC)c2c(c1)[C@H](CO)[C@@H](c1ccc(O)c(OC)c1)O2,13.1 µM,38.1 µM,
COc1cc2c(c(O)c1OC)-c1c(cc(OC)c(OC)c1OC)[C@@H](OC(C)=O)[C@H](C)[C@](C)(O)[C@@H]2OC(=O)/C=C/c1ccccc1 [KADANGUSTIN C],38.3 µM,190 µM,
COc1cc2c(c(O)c1OC)-c1c(cc3c(c1OC)OCO3)[C@@H](O)[C@H](C)[C@H](C)C2 [BINANKADSURIN A],3.86 µM,227 µM,
COc1ccc([C@H]2Oc3c(OC)cc(C=O)cc3[C@@H]2C)cc1O [PERSEAL F],40.9 µM,270 µM,
C/C=C(/C)C(=O)Oc1c(OC)c(OC)cc2c1-c1c(cc(O)c(OC)c1OC)[C@@H](O)[C@H](C)[C@H](C)C2 [SCHISANTHERIN F],95.2 µM,> 200 µM,
